Here are results for seven molecules from ChEMBL document CHEMBL3352450, “Indazole-type alkaloids from Nigella sativa seeds exhibit antihyperglycemic effects via AMPK activation in vitro” (J Nat Prod, 2014).

In series [1] the test system is HepG2. In words: Toxicity against human HepG2 cells at 100 uM. The series is classed as cell-based. The note with it: hepg2, 100 µM.
For series [2], the system named is HepG2. In words: Increase in glucose consumption in human HepG2 cells grown under low-glucose medium assessed as reduction in glucose levels at 25 uM incubated for 7 hrs by glucose assay. On the set-up: scale not given: the % may be the effect or the level left. The series is classed as functional. The essentials: (§1)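 HepG2 cells (kept in high-glucose DMEM with 10% FBS) were seeded at 4.0 × 10^4 cells/well for 8 h. They were then held overnight in low-glucose ([…]) medium with 2 mM glutamine and 1% FBS. Treatment lasted 7 h in that medium, with DMSO stocks and 0.1% DMSO as solvent control. Medium glucose was read by colorimetric kit at 490 nm, with 3 replicates, as mean ± SD.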

In series [3] the target is AMP-activated protein kinase, AMPK (Homo sapiens) (UniProt P54646+O43741+P54619+Q9UGJ0+Q9Y478+Q13131+Q9UGI9). In words: Increase in AMPK phosphorylation in human HepG2 cells at 25 to 100 uM incubated for 24 hrs by Western blotting method. The series is classed as cell-based. The essentials: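 HepG2 cells were grown in 6-well plates for 8 h, then held overnight in low-glucose medium and treated for 24 h. Lysis was in RIPA buffer with BCA protein assay. 20 μg/lane was run on 8% SDS-PAGE and blotted to PVDF, blocked in 5% milk, and probed overnight for p-AMPK (Thr172), AMPK and β-actin. HRP secondary was applied for 1 h, with ECL detection on film.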
In general terms: A western blot detects proteins with antibodies after separation by electrophoresis.

In series [4] the test system is HepG2. In words: Increase in glucose consumption in human HepG2 cells grown under low-glucose medium assessed as reduction in glucose levels at 1 mM incubated for 7 hrs by glucose assay. The series is classed as functional. On the set-up: scale not given: the % may be the effect or the level left. The essentials:
as §1

The structures appear in SMILES notation.

On to `COc1cc(C)cc2c1c(-c1ccc(O[C@@H]3O[C@H](CO)[C@@H](O)[C@H](O)[C@H]3O)cc1)[n+]1n2CCCC1`, for which the results for the Activity result in series [1], in series [2] and in series [3] were “Non-toxic”, 29% and “Dose-dependent effect”, respectively.
As to `Cc1cc(O)c2c[n+]3n(c2c1)CCCC3`, the Activity result in series [1] is reported as “Non-toxic”; in series [2], 8%.
On the same counts, the results for `COc1cc(C)cc2c1c(-c1ccc(O)cc1)[n+]1n2CCCC1` are “Non-toxic” and 8%.
Regarding `COc1cc(C)cc2c1c[n+]1n2CCCC1`, the Activity result was “Non-toxic” in series [1], 8% in series [2] and “Dose-dependent effect” in series [3].
Regarding `CN(C)C(=N)NC(=N)N` [METFORMIN], in series [4], the Activity is 24%.
Turning to `C[C@@]1(O)CC(=O)c2c(n3[n+](c2-c2ccc(O)cc2)CCCC3)C1`, the Activity result was “Non-toxic” in series [1] and 8% in series [2].
On to `Cc1cc(O)c2c(-c3ccc(O)cc3)[n+]3n(c2c1)CCCC3`, for which the Activity result in series [1] is reported as “Non-toxic”; in series [2], 8%.
